In brackets after ≈: the same amount, converted by molar mass.
Assays:
[1] = Partition coefficient, log P of the compound; type: physicochemical; details: octanol/water
How it was run: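 Calculated, not measured: AlogP, IAlogP, ClogP, Cosmo logP, mlogP, Kowwin and XlogP were computed and averaged.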

Enterobacter cloacae = assay: Antibacterial activity against Enterobacter cloacae after 24 hrs by microdilution test; type: functional
How it was run: (§1)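 Broth microdilution in LB medium in 96-well plates. Inoculum 1.0 × 10⁴ CFU per well, from a suspension set to 1.0 × 10⁵ CFU/ml in sterile saline. Compounds at […] µg/ml. Incubation 24 h at 28 °C. MIC is the lowest concentration with no visible growth under a binocular microscope. MBC by subculturing 2 µl into fresh broth for a further 72 h. OD540 read against blank. DMSO negative control.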

Salmonella enteritidis = assay: Antibacterial activity against Salmonella enteritidis ATCC 13076 after 24 hrs by microdilution test; type: functional, Salmonella enterica subsp. enterica serovar Enteritidis; details: Salmonella enterica, ATCC 13076, 24 h; how it was run: as §1
Salmonella typhimurium = assay: Antibacterial activity against Salmonella Typhimurium ATCC 13311 after 24 hrs by microdilution test; type: functional, Salmonella enterica subsp. enterica serovar Typhimurium; details: Salmonella enterica, ATCC 13311, 24 h; how it was run: as §1
[2] = test system: Staphylococcus epidermidis; assay: Antibacterial activity against Staphylococcus epidermidis ATCC 12228 after 24 hrs by microdilution test; type: functional; details: ATCC 12228, 24 h; how it was run: as §1
Micrococcus luteus = assay: Antibacterial activity against Micrococcus flavus ATCC 10240 after 24 hrs by microdilution test; type: functional; details: ATCC 10240, 24 h; how it was run: as §1
Escherichia coli = assay: Antibacterial activity against Escherichia coli ATCC 35210 after 24 hrs by microdilution test; type: functional; details: ATCC 35210, 24 h; how it was run: as §1
Aspergillus flavus = assay: Antifungal activity against Aspergillus flavus ATCC 9643 after 72 hrs by microdilution test; type: functional; details: ATCC 9643, 72 h
How it was run: (§2)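 Modified microdilution in malt broth. Spores were washed from malt agar with sterile 0.85% saline containing 0.1% Tween 80 and adjusted to about 1.0 × 10⁵ per well. Compounds were dissolved in DMSO and tested at […] µg/ml. Incubation 72 h at 28 °C. MIC is the lowest concentration with no visible growth under a binocular microscope. MFC by 2 µl subculture and a further 72 h at 28 °C.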

Trichoderma viride = assay: Antifungal activity against Trichoderma viride IAM 5061 after 72 hrs by microdilution test; type: functional; how it was run: as §2
Talaromyces funiculosus = assay: Antifungal activity against Penicillium funiculosum ATCC 36839 after 72 hrs by microdilution test; type: functional; details: ATCC 36839, 72 h; how it was run: as §2
Aspergillus versicolor = assay: Antifungal activity against Aspergillus versicolor ATCC 11730 after 72 hrs by microdilution test; type: functional; details: ATCC 11730, 72 h; how it was run: as §2
Aspergillus ochraceus = assay: Antifungal activity against Aspergillus ochraceus ATCC 12066 after 72 hrs by microdilution test; type: functional; details: ATCC 12066, 72 h; how it was run: as §2
Aspergillus niger = assay: Antifungal activity against Aspergillus niger ATCC 6275 after 72 hrs by microdilution test; type: functional; details: ATCC 6275, 72 h; how it was run: as §2
Bacillus cereus = assay: Antibacterial activity against Bacillus cereus ATCC 10907 after 24 hrs by microdilution test; details: ATCC 10907, 24 h

logP [1]: 2.4
MIC (Enterobacter cloacae): 100 µg/mL (≈ 213 µM)
MIC (Salmonella enteritidis): 150 µg/mL (≈ 320 µM)
MIC (Salmonella typhimurium): 150 µg/mL (≈ 320 µM)
MIC [2]: 150 µg/mL (≈ 320 µM)
MIC (Micrococcus luteus): 150 µg/mL (≈ 320 µM)
MIC (Escherichia coli): 100 µg/mL (≈ 213 µM)
MIC (Aspergillus flavus): 50 µg/mL (≈ 107 µM)
MIC (Trichoderma viride): 50 µg/mL (≈ 107 µM)
MIC (Talaromyces funiculosus): 100 µg/mL (≈ 213 µM)
MIC (Aspergillus versicolor): 100 µg/mL (≈ 213 µM)
MIC (Aspergillus ochraceus): 100 µg/mL (≈ 213 µM)
MIC (Aspergillus niger): 100 µg/mL (≈ 213 µM)
MIC (Bacillus cereus): 150 µg/mL (≈ 320 µM)
Structure (SMILES): COc1cc(Cc2n[nH]c(=S)n2-c2ccc(Cl)cc2)c(S(=O)(=O)N(C)C)cc1OC
MBC (Enterobacter cloacae): 100 µg/mL (≈ 213 µM)
MBC (Salmonella enteritidis): 150 µg/mL (≈ 320 µM)
MBC (Salmonella typhimurium): 150 µg/mL (≈ 320 µM)
MBC [2]: 150 µg/mL (≈ 320 µM)
MBC (Micrococcus luteus): 150 µg/mL (≈ 320 µM)
MBC (Escherichia coli): 150 µg/mL (≈ 320 µM)
MFC (Aspergillus flavus): 100 µg/mL (≈ 213 µM)
MFC (Trichoderma viride): 100 µg/mL (≈ 213 µM)
MFC (Talaromyces funiculosus): 100 µg/mL (≈ 213 µM)
MFC (Aspergillus versicolor): 150 µg/mL (≈ 320 µM)
MFC (Aspergillus ochraceus): 150 µg/mL (≈ 320 µM)
MFC (Aspergillus niger): 150 µg/mL (≈ 320 µM)
MBC (Bacillus cereus): 150 µg/mL (≈ 320 µM)

— ChEMBL document CHEMBL1143237, “Sulfonamide-1,2,4-triazole derivatives as antifungal and antibacterial agents: synthesis, biological evaluation, lipophilicity, and conformational studies” (Bioorg Med Chem, 2008)
